pEC50: −log10 of the molar value. Values belong to the compound of their own block, whether it stands above or below them. Calls of active or inactive are those of the source. No cut-off for these calls is given here.
Assays:
[1] = tested on: Mus musculus; assay: Suppression of blood glucose concentration in ob/ob C57Bl/6J mouse model of T2DM at 4.5 mg/kg, ip and treated with 60 mg/kg, po OATP/MRP2 inhibitor rifampicin 2.5 hrs prior to oral glucose-tolerance test; format: functional, organism-based
Summary of the method: (§1)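 Male ob/ob mice aged 10–11 weeks, n=7, randomised on blood glucose and fasted overnight. Rifampicin 60 mg/kg p.o. 2.5 h before the oGTT, compound 30 mg/kg p.o. 1 h before, GLP1(9-36)NH2 i.p. 15 min before, each given as indicated. Glucose 2 g/kg orally. Tail-vein glucose by glucometer at 0, 15, 30, 60 and 90 min.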

[2] = tested on: Mus musculus; assay: Suppression of blood glucose concentration in ob/ob C57Bl/6J mouse model of T2DM at 4.5 mg/kg, ip in absence of 60 mg/kg, po OATP/MRP2 inhibitor rifampicin by oral glucose-tolerance test; format: functional, organism-based; summary of the method: as §1
[3] = Tmax in mouse at 10 mg/kg, po; settings: in vivo
[4] = Cmax in mouse at 10 mg/kg, po; settings: in vivo
[5] = target: T1, Glucagon-like peptide 1 receptor (Homo sapiens, UniProt P43220); assay: Positive allosteric modulator activity at human GLP-1R expressed in PSC-HEK293 cells in presence of EC20 level of GLP1(9-36)NH2 incubated for 30 mins by HTRF cAMP assay; format: functional, cell-based
Summary of the method: (§2)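 Thaw-and-use PSC-HEK293 cells stably expressing human GLP-1R, 2000 cells/well in HBSS/20 mM HEPES/0.1% BSA with 2 mM IBMX. Enhancer format: compound dose-response plus fixed EC20 GLP1(9-36)NH2. Shift format: GLP1(9-36)NH2 dose-response plus 10 or 3 μM compound. 30 min at room temperature. EC50 from a 4-parameter logistic fit.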

[6] = target: T1, Glucagon-like peptide 1 receptor; assay: Positive allosteric modulator activity at human GLP-1R expressed in PSC-HEK293 cells in presence of EC20 level of GLP1(9-36)NH2 incubated for 30 mins by HTRF cAMP assay relative to control; format: functional, cell-based
Summary of the method: as §2, with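 “temperature. HTRF cAMP read after 1 h lysis (665/620 nm).” for “temperature.”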

[7] = target: T1, Glucagon-like peptide 1 receptor; assay: Positive allosteric modulator activity at GLP-1R in human 1.1B4 cells in presence of EC20 level of GLP1(9-36)NH2 incubated for 30 mins by HTRF cAMP assay; format: functional, cell-based
Summary of the method: (§3)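 Human pancreatic β-cell line 1.1B4, 20,000 cells/well cultured overnight, washed twice; compound concentration-response with fixed 10 nM GLP1(9-36)NH2, 30 min. cAMP by HTRF 665/620 ratio, normalised to buffer (1x HBSS, 0.1% BSA, 1 mM IBMX; 0%) and GLP-1(7-36)NH2 (100%); 4-parameter logistic fit.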

[8] = target: T1, Glucagon-like peptide 1 receptor; assay: Positive allosteric modulator activity at human GLP-1R expressed in PSC-HEK293 cells assessed as potentiation of GLP1(9-36)NH2-induced cAMP accumulation by measuring shift in EC50 of endogenous GLP1(9-36)NH2 at 10 uM incubated for 30 mins by HTRF cAMP assay relative to control; format: functional, cell-based
Summary of the method: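 Thawed frozen PSC-HEK293 cells stably expressing human GLP-1R, 2000 cells/well in HBSS/20 mM HEPES/0.1% BSA with 2 mM IBMX. Shift format: GLP1(9-36)NH2 dose-response with compound fixed at 10 or 3 µM; 30 min room temperature; cAMP by HTRF (665/620 nm ratio) after 1 h with lysis reagents; 4-parameter logistic fit; EC50 shift factor derived.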

[9] = target: T1, Glucagon-like peptide 1 receptor; assay: Positive allosteric modulator activity at GLP-1R in human 1.1B4 cells in presence of EC20 level of GLP1(9-36)NH2 incubated for 30 mins by HTRF cAMP assay relative to control; format: functional, cell-based; summary of the method: as §3
[10] = target: T2, Glucagon-like peptide 1 receptor (Mus musculus) (UniProt O35659); assay: Positive allosteric modulator activity at GLP-1R in mouse MIN6-c4 cells assessed as effect on glucose-mediated increase in intracellular Ca2+ level by FLIPR assay relative to control; format: functional, cell-based
T2 sequence (whole entry): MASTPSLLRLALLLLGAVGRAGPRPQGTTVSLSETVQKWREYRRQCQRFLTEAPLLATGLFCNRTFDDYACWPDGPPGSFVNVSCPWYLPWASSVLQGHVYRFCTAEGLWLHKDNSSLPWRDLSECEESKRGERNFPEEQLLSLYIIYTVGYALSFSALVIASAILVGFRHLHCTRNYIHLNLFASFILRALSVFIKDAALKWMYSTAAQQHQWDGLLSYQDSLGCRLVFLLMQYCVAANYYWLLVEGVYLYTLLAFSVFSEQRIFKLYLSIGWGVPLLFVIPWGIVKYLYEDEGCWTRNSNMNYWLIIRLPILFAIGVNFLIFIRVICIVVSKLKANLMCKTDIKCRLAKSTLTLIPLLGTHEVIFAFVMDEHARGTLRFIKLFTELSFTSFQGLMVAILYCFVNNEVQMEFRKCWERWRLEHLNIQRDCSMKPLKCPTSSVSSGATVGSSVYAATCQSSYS

[11] = Stability in GSH assay; format: physicochemical
[12] = target: T1, Glucagon-like peptide 1 receptor; assay: Displacement of radioactive labeled GLP-1(7-36)NH2 from human GLP-1R by radioactive ligand binding assay
[13] = Agonist activity at KATP channel (unknown origin); set-up: species or system Homo sapiens
[14] = target: Sodium channel protein type 2 subunit alpha (Homo sapiens) (UniProt Q99250); assay: Effect on Nav1.2 (unknown origin)
[15] = target: Sodium channel protein type 5 subunit alpha (Homo sapiens, UniProt Q14524); assay: Effect on Nav1.5 (unknown origin)
[16] = target: T2, Glucagon-like peptide 1 receptor (Mus musculus); assay: Inhibition of 15 mM glucose-mediated increase in intracellular Ca2+ level in mouse MIN6-c4 cells at 30 uM by FLIPR assay relative to control; format: functional, cell-based
[17] = target: T3, Glucagon-like peptide 1 receptor (Mus musculus, UniProt O35659); assay: Positive allosteric modulator activity at mouse GLP-1R expressed in PSC-HEK293 cells in presence of EC20 level of GLP1(9-36)NH2 incubated for 30 mins by HTRF cAMP assay; format: functional, cell-based
T3 sequence (O35659 whole entry): T2 sequence (whole entry)

[18] = target: T2, Glucagon-like peptide 1 receptor (Mus musculus); assay: Positive allosteric modulator activity at mouse GLP-1R expressed in PSC-HEK293 cells in presence of EC20 level of GLP1(9-36)NH2 incubated for 30 mins by HTRF cAMP assay relative to control; format: functional, cell-based

T1 sequence (P43220 whole entry): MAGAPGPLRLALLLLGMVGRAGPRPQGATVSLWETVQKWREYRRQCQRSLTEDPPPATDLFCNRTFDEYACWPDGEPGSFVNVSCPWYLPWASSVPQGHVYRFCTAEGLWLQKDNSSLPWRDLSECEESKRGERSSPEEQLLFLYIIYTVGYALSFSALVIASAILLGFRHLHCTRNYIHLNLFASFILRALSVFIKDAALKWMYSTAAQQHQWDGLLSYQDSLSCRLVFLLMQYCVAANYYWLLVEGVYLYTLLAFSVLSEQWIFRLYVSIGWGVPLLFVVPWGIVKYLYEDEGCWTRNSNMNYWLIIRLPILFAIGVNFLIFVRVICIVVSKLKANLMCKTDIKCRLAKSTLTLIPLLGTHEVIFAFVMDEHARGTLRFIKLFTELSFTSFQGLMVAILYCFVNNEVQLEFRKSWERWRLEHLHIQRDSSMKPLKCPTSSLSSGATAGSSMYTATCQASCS
Chain of Sodium channel protein type 5 subunit alpha (Q14524 whole entry): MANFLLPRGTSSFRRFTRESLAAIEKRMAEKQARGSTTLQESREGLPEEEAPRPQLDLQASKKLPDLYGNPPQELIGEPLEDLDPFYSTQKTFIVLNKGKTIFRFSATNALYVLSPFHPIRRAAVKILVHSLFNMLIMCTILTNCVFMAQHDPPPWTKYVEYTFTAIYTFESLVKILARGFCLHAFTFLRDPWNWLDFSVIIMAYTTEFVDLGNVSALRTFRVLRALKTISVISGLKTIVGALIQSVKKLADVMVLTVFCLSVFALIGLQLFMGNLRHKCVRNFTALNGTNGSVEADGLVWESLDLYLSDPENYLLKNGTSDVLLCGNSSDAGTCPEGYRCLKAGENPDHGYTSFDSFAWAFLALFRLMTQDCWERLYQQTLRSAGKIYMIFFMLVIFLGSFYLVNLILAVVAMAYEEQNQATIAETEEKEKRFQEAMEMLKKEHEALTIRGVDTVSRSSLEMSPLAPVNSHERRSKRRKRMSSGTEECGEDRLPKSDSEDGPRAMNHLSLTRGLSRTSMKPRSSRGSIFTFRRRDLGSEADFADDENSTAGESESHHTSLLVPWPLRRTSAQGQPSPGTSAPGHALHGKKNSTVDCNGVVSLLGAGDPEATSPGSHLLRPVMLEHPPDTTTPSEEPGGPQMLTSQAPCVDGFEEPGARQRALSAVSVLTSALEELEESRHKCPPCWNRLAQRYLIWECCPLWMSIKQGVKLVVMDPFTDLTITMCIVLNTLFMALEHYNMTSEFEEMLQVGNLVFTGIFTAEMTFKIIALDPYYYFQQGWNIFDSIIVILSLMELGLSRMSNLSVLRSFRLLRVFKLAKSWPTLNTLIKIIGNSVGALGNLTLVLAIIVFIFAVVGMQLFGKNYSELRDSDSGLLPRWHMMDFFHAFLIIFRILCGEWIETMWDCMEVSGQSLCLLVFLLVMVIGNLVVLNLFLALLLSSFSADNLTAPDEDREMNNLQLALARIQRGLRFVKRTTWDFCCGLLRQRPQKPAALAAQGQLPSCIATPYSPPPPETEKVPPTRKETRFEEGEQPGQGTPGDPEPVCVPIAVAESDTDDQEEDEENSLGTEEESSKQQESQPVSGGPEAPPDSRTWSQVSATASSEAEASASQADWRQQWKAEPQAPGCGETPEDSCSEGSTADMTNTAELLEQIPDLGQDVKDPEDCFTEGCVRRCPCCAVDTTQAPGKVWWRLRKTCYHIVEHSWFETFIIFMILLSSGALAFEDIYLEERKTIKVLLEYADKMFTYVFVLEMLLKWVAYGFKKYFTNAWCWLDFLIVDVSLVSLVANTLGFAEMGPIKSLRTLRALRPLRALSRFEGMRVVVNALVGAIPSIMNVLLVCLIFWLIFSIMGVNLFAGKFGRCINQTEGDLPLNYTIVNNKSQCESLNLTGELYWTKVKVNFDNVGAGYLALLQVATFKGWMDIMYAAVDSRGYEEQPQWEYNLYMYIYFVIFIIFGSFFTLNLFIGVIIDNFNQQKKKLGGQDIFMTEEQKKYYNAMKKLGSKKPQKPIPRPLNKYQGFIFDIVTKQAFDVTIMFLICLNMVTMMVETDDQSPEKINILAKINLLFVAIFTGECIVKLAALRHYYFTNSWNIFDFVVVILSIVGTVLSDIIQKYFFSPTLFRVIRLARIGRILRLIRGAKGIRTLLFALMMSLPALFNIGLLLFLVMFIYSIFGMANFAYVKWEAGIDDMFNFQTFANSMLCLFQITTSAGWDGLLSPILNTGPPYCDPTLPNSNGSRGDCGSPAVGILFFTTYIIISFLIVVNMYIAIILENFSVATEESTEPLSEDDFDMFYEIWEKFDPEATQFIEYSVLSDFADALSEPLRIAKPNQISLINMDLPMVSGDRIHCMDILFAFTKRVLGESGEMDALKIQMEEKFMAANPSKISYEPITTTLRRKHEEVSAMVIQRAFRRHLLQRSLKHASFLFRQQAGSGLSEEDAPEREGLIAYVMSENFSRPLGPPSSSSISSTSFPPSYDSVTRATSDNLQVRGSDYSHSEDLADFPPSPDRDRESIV
Chain of Sodium channel protein type 2 subunit alpha (Homo sapiens) (Q99250 whole entry, looked up): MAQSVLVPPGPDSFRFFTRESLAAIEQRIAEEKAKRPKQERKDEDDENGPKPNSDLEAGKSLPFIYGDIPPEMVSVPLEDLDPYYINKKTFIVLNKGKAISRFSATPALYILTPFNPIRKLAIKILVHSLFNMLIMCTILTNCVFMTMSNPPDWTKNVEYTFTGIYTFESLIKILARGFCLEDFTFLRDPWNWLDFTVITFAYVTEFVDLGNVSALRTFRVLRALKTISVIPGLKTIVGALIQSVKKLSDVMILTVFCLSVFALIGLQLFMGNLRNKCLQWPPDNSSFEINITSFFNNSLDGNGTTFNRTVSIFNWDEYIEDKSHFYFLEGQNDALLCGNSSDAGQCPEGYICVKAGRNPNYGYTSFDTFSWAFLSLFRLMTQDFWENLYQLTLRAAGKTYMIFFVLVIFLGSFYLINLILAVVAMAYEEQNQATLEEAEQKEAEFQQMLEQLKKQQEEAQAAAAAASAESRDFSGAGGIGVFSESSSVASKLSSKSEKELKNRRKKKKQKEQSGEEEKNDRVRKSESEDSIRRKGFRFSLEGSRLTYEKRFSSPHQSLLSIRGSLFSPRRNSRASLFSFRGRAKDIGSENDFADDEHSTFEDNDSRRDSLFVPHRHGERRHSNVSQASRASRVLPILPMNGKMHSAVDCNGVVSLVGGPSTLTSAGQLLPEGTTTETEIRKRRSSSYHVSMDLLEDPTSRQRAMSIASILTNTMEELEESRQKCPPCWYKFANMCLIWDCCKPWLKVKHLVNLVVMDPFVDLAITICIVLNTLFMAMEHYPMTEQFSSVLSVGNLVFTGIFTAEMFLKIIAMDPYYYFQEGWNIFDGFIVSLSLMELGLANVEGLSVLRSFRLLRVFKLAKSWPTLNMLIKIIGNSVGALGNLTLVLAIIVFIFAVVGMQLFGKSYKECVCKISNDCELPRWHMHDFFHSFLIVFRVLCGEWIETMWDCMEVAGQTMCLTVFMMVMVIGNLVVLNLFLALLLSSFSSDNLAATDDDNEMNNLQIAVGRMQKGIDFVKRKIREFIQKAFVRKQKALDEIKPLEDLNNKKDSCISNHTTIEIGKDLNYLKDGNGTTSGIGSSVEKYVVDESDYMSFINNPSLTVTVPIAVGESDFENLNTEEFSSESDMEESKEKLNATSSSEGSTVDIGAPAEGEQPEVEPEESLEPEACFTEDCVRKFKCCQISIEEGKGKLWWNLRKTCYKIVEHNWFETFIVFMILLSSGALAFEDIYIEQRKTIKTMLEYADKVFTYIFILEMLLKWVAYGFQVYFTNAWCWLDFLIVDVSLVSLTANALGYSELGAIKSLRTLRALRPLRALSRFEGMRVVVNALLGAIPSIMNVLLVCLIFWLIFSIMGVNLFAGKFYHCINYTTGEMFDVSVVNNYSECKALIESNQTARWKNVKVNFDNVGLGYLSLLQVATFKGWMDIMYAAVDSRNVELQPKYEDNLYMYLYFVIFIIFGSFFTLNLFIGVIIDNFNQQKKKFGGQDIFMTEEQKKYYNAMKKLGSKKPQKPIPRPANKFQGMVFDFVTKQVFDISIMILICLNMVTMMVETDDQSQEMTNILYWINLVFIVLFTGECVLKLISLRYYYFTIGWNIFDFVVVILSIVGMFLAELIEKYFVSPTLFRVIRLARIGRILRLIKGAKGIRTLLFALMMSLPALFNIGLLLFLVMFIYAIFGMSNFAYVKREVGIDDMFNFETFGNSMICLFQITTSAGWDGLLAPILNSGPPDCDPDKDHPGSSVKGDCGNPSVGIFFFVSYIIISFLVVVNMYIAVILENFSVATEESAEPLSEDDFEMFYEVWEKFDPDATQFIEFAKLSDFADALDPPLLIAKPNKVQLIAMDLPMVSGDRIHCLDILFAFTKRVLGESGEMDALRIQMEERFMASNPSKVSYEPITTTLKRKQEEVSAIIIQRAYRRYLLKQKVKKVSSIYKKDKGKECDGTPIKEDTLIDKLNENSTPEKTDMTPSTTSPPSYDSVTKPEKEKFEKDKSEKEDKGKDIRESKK

- Tmax [3]: 1.5 h
- Cmax [4]: 13 µM
SMILES: CO[C@H]1/C=C/O[C@@]2(C)Oc3c(C)c(O)c4c(O)c(c(/C=N/N5CCN(C)CC5)c(O)c4c3C2=O)NC(=O)/C(C)=C\C=C\[C@H](C)[C@H](O)[C@@H](C)[C@@H](O)[C@@H](C)[C@H](OC(C)=O)[C@@H]1C [RIFAMPIN]

- inhibition [16]: Active
SMILES: CC1=Nc2ccc(Cl)cc2S(=O)(=O)N1

Further lines, the compound ahead of its results:

SMILES: CC[C@H](C)[C@H](NC(=O)[C@H](Cc1ccccc1)NC(=O)[C@H](CCC(=O)O)NC(=O)[C@H](CCCCN)NC(=O)[C@H](C)NC(=O)[C@H](C)NC(=O)[C@H](CCC(N)=O)NC(=O)CNC(=O)[C@H](CCC(=O)O)NC(=O)[C@H](CC(C)C)NC(=O)[C@H](Cc1ccc(O)cc1)NC(=O)[C@H](CO)NC(=O)[C@H](CO)NC(=O)[C@@H](NC(=O)[C@H](CC(=O)O)NC(=O)[C@H](CO)NC(=O)[C@@H](NC(=O)[C@H](Cc1ccccc1)NC(=O)[C@@H](NC(=O)CNC(=O)[C@@H](N)CCC(=O)O)[C@@H](C)O)[C@@H](C)O)C(C)C)C(=O)N[C@@H](C)C(=O)N[C@@H](Cc1c[nH]c2ccccc12)C(=O)N[C@@H](CC(C)C)C(=O)N[C@H](C(=O)N[C@@H](CCCCN)C(=O)NCC(=O)N[C@@H](CCCNC(=N)N)C(N)=O)C(C)C
- Activity [1]: inactive
- Activity [2]: inactive

SMILES: CC(C)(C)OC(=O)n1c2c(c3ccccc31)C[C@H]1C(=O)NC[C@@H]2N1C(=O)CC1CCC(F)(F)CC1
- pEC50 [5]: 8.30
- Emax [6]: 99%
- EC50 [7]: Not Active
- Ratio EC50 [8]: 3800
- Emax [9]: inactive
- fold change (FC) [10]: inactive
- Stability [11]: Stable
- inhibition [12]: inactive
- pEC50 [13]: 5.57
- Activity [14]: Active
- Activity [15]: Active

SMILES: Cc1cc(-n2nc3c(c2-n2ccn(-c4ccc5c(cnn5C)c4F)c2=O)[C@H](C)N(C(=O)c2cc4cc([C@H]5CCOC(C)(C)C5)ccc4n2[C@@]2(c4noc(=O)[nH]4)C[C@@H]2C)CC3)cc(C)c1F [ORFORGLIPRON]
- Emax [6]: 91%
- pEC50 [17]: 6.52
- Emax [18]: 100%

Source: ChEMBL document CHEMBL4354813, “Design, Synthesis, and Pharmacological Evaluation of Potent Positive Allosteric Modulators of the Glucagon-like Peptide-1 Receptor (GLP-1R)” (J Med Chem, 2020)
